ChEMBL document CHEMBL1833840, “RGD mimetics containing phthalimidine fragment as novel ligands of fibrinogen receptor” (Bioorg Med Chem Lett, 2011)
pIC50: −log10 of the molar value.

Assays:
[1] = tested on: Platelet; assay: Inhibition of ADP-induced platelet aggregation in human platelet rich plasma by Borns method; assay type: functional
Summary of the method: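 Human platelet-rich plasma stimulated with ADP, with aggregation followed by Born's method.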

[2] = target: Integrin alpha-IIb/beta-3 (Homo sapiens) (UniProt P08514); assay: Displacement of FITC-labeled fibrinogen from alphaIIbbeta3 in human platelets
Integrin alpha-IIb/beta-3 (Homo sapiens), sequence (P08514 whole entry, looked up): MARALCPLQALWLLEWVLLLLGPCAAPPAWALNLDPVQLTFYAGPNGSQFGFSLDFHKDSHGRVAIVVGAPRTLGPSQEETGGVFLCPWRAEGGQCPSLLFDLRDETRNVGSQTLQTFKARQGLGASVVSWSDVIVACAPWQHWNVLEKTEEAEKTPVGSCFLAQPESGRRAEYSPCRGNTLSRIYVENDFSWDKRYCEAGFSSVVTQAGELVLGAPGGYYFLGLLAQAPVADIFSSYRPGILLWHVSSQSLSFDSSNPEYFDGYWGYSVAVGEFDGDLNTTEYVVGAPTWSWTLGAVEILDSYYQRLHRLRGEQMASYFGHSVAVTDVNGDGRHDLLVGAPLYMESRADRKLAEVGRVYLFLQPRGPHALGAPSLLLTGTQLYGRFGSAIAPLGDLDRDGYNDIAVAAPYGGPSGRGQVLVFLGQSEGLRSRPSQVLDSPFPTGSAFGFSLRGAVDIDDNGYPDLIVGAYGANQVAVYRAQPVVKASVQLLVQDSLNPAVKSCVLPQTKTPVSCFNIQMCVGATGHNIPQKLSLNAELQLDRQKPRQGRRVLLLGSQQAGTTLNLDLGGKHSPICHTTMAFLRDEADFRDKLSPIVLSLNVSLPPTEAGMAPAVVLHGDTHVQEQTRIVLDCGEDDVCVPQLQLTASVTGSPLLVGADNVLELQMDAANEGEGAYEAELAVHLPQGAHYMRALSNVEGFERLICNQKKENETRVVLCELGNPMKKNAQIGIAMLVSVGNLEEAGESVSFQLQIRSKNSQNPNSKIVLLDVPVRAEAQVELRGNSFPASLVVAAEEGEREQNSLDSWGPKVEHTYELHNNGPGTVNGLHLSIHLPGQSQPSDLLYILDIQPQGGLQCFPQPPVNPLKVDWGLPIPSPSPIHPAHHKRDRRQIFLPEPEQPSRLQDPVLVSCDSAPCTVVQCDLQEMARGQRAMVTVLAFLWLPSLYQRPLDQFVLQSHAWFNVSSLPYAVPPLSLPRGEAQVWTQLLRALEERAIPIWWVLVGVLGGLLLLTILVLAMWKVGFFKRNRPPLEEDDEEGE

pIC50 [1] | pIC50 [2] | Structure (SMILES)
4.62 | 6.57 | O=C(O)CN1Cc2ccc(NC(=O)c3ccc(C4CCNCC4)cc3)cc2C1=O
3.92 | 5.92 | O=C(O)CN1Cc2ccc(NC(=O)c3ccc4c(c3)CNCC4)cc2C1=O
5.23 | 8.26 | O=C(O)CCN1Cc2ccc(NC(=O)CCCC3CCNCC3)cc2C1=O
5.02 | 8.17 | O=C(O)CCN1Cc2ccc(NC(=O)c3ccc(C4CCNCC4)cc3)cc2C1=O
6.27 | – | O=C(O)CCN1Cc2ccc(NC(=O)c3ccc(N4CCNCC4)cc3)cc2C1=O
5.96 | 8.19 | O=C(O)CCN1Cc2ccc(NC(=O)c3ccc4c(c3)CNCC4)cc2C1=O
4.29 | – | O=C(O)CCCN1Cc2ccc(NC(=O)CCCC3CCNCC3)cc2C1=O
3.39 | – | O=C(O)CCCN1Cc2ccc(NC(=O)c3ccc(C4CCNCC4)cc3)cc2C1=O
3.48 | – | O=C(O)CCCN1Cc2ccc(NC(=O)c3ccc4c(c3)CNCC4)cc2C1=O
5.96 | 7.66 | O=C(O)CCNC(=O)CCNC(=O)c1ccc2c(c1)CNCC2
5.35 | – | Cc1ccc(S(=O)(=O)N[C@@H](CNC(=O)Cc2cn(CCCC3CCNCC3)c3ccccc23)C(=O)O)cc1
7.05 | – | N=C(N)c1ccc(C(=O)Nc2ccc3c(c2)CCN(CC(=O)O)C3)cc1
4.18 | – | O=C(O)CN1Cc2ccc(NC(=O)CCCC3CCNCC3)cc2C1=O
7.60 | – | O=C(O)CCNC(=O)c1ccc2c(c1)C(=O)N(CCC1CCNCC1)C2
5.27 | 6.46 | CC(CC(=O)O)N1Cc2ccc(NC(=O)CCCC3CCNCC3)cc2C1=O (racemic)
5.21 | – | CC(CC(=O)O)N1Cc2ccc(NC(=O)c3ccc(C4CCNCC4)cc3)cc2C1=O (racemic)
5.43 | 7.43 | CC(CC(=O)O)N1Cc2ccc(NC(=O)c3ccc(N4CCNCC4)cc3)cc2C1=O (racemic)
7.07 | 8.19 | CC(CC(=O)O)N1Cc2ccc(NC(=O)c3ccc4c(c3)CNCC4)cc2C1=O (racemic)
